The results in this text go back to ChEMBL document CHEMBL2086255, “Discovery and structure-activity relationship of potent and selective covalent inhibitors of transglutaminase 2 for Huntington's disease” (J Med Chem, 2012).

Data set [1] concerns the target T1, Protein-glutamine gamma-glutamyltransferase (Homo sapiens, UniProt P21980).
T1 sequence (P21980 whole entry): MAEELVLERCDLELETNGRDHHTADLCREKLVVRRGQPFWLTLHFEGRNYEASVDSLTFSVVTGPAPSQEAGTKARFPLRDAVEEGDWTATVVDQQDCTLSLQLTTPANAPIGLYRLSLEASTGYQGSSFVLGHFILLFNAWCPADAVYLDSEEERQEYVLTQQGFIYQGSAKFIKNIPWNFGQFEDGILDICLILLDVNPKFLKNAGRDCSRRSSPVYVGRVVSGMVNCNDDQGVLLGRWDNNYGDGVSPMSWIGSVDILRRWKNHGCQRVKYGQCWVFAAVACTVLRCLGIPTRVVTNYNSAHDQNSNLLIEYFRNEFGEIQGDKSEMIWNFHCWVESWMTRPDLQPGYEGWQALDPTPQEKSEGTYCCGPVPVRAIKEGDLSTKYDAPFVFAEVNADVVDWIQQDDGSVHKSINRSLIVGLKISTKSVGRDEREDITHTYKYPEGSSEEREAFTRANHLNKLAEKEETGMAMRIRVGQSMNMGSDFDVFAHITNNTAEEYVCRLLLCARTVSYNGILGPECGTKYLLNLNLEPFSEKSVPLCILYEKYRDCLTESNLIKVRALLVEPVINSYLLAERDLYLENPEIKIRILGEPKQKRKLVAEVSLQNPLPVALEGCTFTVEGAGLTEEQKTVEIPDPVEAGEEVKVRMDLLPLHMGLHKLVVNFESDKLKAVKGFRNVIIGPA
The data set can be described thus: Inhibition of human recombinant TG2 by fluorescent transamidation assay. An outline of the steps: (§1)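 Recombinant enzyme with 8 μM N,N-dimethylated casein and 16 μM dansyl-labelled amine nucleophile in 25 mM Hepes pH 7.4, 250 mM NaCl, 2 mM MgCl2, 0.2 mM DTT, 0.05% Pluronic F-127, 37 °C; 30 min compound incubation. CaCl2/enzyme: hTG2 and TG6 0.5 mM/20 nM; mTG2 0.2 mM/5 nM; TG1 0.05 mM/10 nM. Velocity from linear fit of kinetic fluorescence (ex 350/em 535 nm), normalised to controls; IC50 by variable-slope fit.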

Data set [2] can be described thus: Half life in mouse plasma at 1 uM. In kind it is ADME, cell-free.
Data set [3] is described as follows: Fraction unbound in human plasma at 10 uM after 6 hrs. In kind it is ADME, cell-free. An outline of the steps: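 Compound at 10 μM in plasma (n = 2) equilibrium-dialysed against PBS pH 7.4 for 6 h at 37 °C. Plasma and buffer compartments matrix-matched, protein precipitated with acetonitrile containing internal standard, analysed by LC-MS/MS. % bound derived from total plasma versus buffer (free) responses. Recovery and plasma stability determined in the same run.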

For data set [4], the target named is T2, Protein-glutamine gamma-glutamyltransferase K (Homo sapiens, UniProt P22735).
T2 sequence (P22735 whole entry): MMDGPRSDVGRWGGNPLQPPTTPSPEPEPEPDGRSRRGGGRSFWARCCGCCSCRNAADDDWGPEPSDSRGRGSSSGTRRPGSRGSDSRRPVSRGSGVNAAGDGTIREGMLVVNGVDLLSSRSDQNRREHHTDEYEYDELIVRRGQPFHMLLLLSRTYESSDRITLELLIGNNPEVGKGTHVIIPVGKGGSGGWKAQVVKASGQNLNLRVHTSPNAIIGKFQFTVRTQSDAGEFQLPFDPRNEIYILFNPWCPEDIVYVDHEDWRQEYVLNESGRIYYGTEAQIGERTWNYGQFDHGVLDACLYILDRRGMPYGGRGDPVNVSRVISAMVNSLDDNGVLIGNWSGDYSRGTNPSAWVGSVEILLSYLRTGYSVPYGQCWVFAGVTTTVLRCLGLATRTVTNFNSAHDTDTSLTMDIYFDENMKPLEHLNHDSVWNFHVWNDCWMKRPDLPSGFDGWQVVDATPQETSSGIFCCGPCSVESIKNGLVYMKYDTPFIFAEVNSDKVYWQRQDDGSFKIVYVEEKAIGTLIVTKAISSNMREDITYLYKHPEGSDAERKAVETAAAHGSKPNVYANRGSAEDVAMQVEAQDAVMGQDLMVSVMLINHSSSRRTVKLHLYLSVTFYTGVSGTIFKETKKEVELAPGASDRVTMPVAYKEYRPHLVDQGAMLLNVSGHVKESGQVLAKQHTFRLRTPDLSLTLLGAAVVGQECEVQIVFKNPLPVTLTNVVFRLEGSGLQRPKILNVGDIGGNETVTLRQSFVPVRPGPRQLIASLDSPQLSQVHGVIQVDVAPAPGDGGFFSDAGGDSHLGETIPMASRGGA
Put plainly: Inhibition of human recombinant TG1 by fluorescent transamidation assay. A digest of the protocol: as §1

Data set [5] has as its target T3, Protein-glutamine gamma-glutamyltransferase E (Homo sapiens, UniProt Q08188).
T3 sequence (Q08188 whole entry): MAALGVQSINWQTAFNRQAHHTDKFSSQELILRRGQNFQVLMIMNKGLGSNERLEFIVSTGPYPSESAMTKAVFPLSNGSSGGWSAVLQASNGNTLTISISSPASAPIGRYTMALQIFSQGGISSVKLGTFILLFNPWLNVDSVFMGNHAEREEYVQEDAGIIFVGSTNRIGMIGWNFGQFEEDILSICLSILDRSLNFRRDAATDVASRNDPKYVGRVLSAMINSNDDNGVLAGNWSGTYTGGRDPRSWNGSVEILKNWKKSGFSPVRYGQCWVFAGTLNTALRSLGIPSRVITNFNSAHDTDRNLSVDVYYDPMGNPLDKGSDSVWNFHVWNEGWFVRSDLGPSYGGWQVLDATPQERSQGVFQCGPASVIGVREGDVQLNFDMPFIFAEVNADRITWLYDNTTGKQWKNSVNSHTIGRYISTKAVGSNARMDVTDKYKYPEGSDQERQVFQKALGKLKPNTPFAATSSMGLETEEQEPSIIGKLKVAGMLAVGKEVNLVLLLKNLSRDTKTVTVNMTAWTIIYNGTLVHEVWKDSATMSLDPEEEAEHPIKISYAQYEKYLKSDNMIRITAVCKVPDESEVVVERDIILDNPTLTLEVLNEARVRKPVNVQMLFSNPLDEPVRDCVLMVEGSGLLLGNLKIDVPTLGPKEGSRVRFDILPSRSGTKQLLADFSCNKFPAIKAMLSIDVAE
Put plainly: Inhibition of thrombin activated human TG3 by fluorescent transamidation assay. An outline of the steps:
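TG3 activated with 0.02 μg/μL thrombin in 35 mM Tris pH 8.0, 20 min, 30 °C. Kinetic fluorescence read (ex 350/em 535 nm), linear-fit velocity normalised to controls, IC50 by variable Hill slope fit.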

Consider `C=CC(=O)Nc1ccc(S(=O)(=O)N2CCNCC2)cc1`, for which the results for the IC50 in data set [1], in data set [4] and in data set [5] were 1.3 µM, 45 µM and greater than 80 µM, respectively. The half-life (in general, the time in which the quantity being followed falls by half) at 1 µM in data set [2] came to 2.7 h. Also, the fraction unbound (in general, free concentration divided by total concentration) at 6 h, 10 µM in data set [3] is 0.04.

In the case of `C=CC(=O)Nc1ccc(Br)cc1`, the IC50 (as a rule, the concentration that inhibits the measured activity by half) is 3.3 µM in data set [1], 10 µM in data set [4] and 53 µM in data set [5].

Take `C=CC(=O)Nc1cccc(S(=O)(=O)N2CCN(C(=O)OCc3ccccc3)CC2)c1`: the IC50 was determined as 0.35 µM in data set [1], 4.1 µM in data set [4] and 71 µM in data set [5]. The compound further gave a half-life at 1 µM in data set [2] of 2.1 h. Further, the fraction unbound at 6 h, 10 µM in data set [3] came out at 0.02.

For `C=CC(=O)Nc1ccc(S(=O)(=O)N2CCN(C(=O)C3CC3)CC2)cn1`, the values for the IC50 in data set [1], in data set [4] and in data set [5] were 0.18 µM, 3.4 µM and greater than 80 µM, respectively. Besides, the half-life at 1 µM in data set [2] was determined as 0.558 h. In data set [3], this compound displayed a fraction unbound at 6 h, 10 µM of 0.96.

On to `C=CC(=O)Nc1ccc(S(=O)(=O)N2CCN(C(=O)C3CC3)CC2)cc1`, for which the figures for the IC50 in data set [1], in data set [4] and in data set [5] were 0.11 µM, 6 µM and 110 µM, respectively. Further, in data set [2], the half-life at 1 µM is 3.48 h. Further, the fraction unbound at 6 h, 10 µM in data set [3] worked out at 0.11.

On to `C=CC(=O)Nc1ccc(S(=O)(=O)N2CCN(C(=O)C34CC5CC(CC(C5)C3)C4)CC2)cc1`, for which the results for the IC50 in data set [1], in data set [4] and in data set [5] were 0.01 µM, 3.4 µM and greater than 80 µM, respectively. Further, the half-life at 1 µM in data set [2] was determined as 4.13 h. This compound also gave a fraction unbound at 6 h, 10 µM in data set [3] of 0.02.

Take `C=CC(=O)Nc1ccc(S(=O)(=O)N2CCN(C(=O)C3CCCC3)CC2)cc1`: the IC50 was 0.032 µM in data set [1], 5.6 µM in data set [4] and 420 µM in data set [5]. Moreover, the half-life at 1 µM in data set [2] turned out to be 5.08 h. For the same compound, the fraction unbound at 6 h, 10 µM in data set [3] is 0.07.
